According to ChEMBL document CHEMBL3734704, “Synthesis and Biological Evaluation of Novel Bouchardatine Derivatives as Potential Adipogenesis/Lipogenesis Inhibitors for Antiobesity Treatment” (J Med Chem, 2015):
The source made the active and inactive calls. The calls are words filed in the database; no cut-off is given here.

How the values were obtained:
[1] = Decrease in triglyceride level in mouse 3T3L1 cells at 1 uM measured during 3 to 6 days by oil red O staining based microscopic analysis; type: functional, cell-based; conditions: 3T3-L1
In short: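 3T3-L1 cells given 1 µM compound during day 0-3, 0-6, 0-9, 3-6, 3-9 or 6-9 of differentiation. On Day 9, intracellular lipid measured by TG assay (Triton lysate, GPO-POD kit, per protein) and by Oil Red O staining with microscopy; n = 3.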

[2] = Cell cycle arrest in mouse 3T3L1 cells assessed as number of cells at G2/M phase at 3 uM after 24 hrs by flow cytometry (reference value: 37.2%); type: functional, cell-based; conditions: 3T3-L1
[3] = Decrease in triglyceride level in mouse 3T3L1 preadipocytes compound treated for 6 days measured on day 6 by oil red O staining based microscopic analysis; type: functional, cell-based
In short: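 3T3-L1 preadipocytes, 2 days post-confluent, treated at 0.01-10.0 µM for 6 days of differentiation, with compound added Day 0 and renewed Day 3. On Day 6, TG measured by TG assay (per protein) and confirmed by Oil Red O staining; n = 3.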

[4] = biological target: T1, Serine/threonine-protein kinase STK11 (Mus musculus) (UniProt Q9WTK7); assay: Activation of LKB1-mediated ACC in mouse 3T3L1 cells assessed as increase in phophorylated ACC level at 3 uM after 3 days by western blot analysis; type: cell-based; conditions: 3T3-L1
T1 sequence (whole entry): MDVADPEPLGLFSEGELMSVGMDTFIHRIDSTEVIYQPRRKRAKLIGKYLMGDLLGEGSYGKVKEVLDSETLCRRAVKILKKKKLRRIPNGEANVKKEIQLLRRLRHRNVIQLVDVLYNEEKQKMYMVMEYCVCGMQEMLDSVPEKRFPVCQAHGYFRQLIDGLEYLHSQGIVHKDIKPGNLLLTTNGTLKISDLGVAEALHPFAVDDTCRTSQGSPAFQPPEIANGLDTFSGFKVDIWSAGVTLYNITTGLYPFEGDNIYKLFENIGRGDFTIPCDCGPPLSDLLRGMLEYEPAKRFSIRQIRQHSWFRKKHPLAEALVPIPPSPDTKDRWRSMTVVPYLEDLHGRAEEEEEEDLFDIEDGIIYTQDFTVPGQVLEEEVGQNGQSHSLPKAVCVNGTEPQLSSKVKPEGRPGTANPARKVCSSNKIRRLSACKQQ

[5] = Cell cycle arrest in mouse 3T3L1 cells assessed as number of cells at G2/M phase at 0.3 uM after 24 hrs by flow cytometry (reference value: 37.2%); type: functional, cell-based; conditions: 3T3-L1
[6] = Downregulation of SREBP-1c mRNA level in mouse 3T3L1 cells at 0.3 to 3 uM after 24 hrs by RT-PCR analysis; type: functional, cell-based; conditions: 3T3-L1
In short: (§1)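 3T3-L1 preadipocytes in adipogenic cocktail with compound (0.3-3.0 µM; 3 µM for the 2 h and 24 h time course). Total RNA extracted, cDNA made from 1 µg RNA with oligo primer, then PCR: 95 °C 10 min, 35 cycles of 95 °C 30 s, annealing 45 s, 72 °C 1 min, final 72 °C 10 min. Normalized to actin; n = 3.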

3T3-L1 [7] = assay: Induction of apoptosis in mouse 3T3L1 cells assessed as viable cells at 1 uM after 24 hrs by annexin-V-FITC and PI staining based flow cytometry (reference value: 98.95%); type: functional; conditions: 3T3-L1, 24 h, read-out: Activity
3T3-L1 [8] = assay: Inhibition of cell differentiation in mouse 3T3L1 cells assessed as delayed time point of cell contact inhibition at 0.5 uM for 9 days; type: functional
In short: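 3T3-L1 preadipocytes were induced to differentiate (IBMX/dexamethasone/insulin for 3 days, then insulin) with compound added from day 0 at 0.5 or 5 µM; DMSO vehicle served as control. Cells were collected and counted every day to follow proliferation and to find when contact inhibition resumed.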

[9] = Cytotoxicity against mouse 3T3L1 cells preadipocytes assessed as cell viability at 1 to 10 uM for 24, 48 and 72 hrs by LDH release assay relative to control; conditions: 3T3-L1 preadipocyte cells
HepG2 [10] = assay: Decrease in triglyceride level in human HepG2 cells at 10 uM after 24 hrs by GPO-POD assay in presence of 0.5 mM oleic acid sodium; type: functional
In short: (§2)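 HepG-2 cells seeded, then after 24 h exposed to 0.5 mM oleic acid sodium plus compound (1 µM; dose series up to 10 µM) for 24 h, DMSO vehicle. Cells lysed in 0.2% Triton X-100 for 1 h, sonicated, centrifuged. Triglyceride measured by GPO-POD kit and cholesterol by kit, both normalized to BCA protein; n = 3.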

HepG2 [11] = assay: Decrease in cholesterol level in human HepG2 cells at 1 uM after 24 hrs by […] assay in presence of 0.5 mM oleic acid sodium; type: functional; in short: as §2
[12] = Cell cycle arrest in mouse 3T3L1 cells assessed as number of cells at G0/G1 phase at 1 uM after 24 hrs by flow cytometry (reference value: 37.6%); type: functional, cell-based; conditions: 3T3-L1
[13] = biological target: T1, Serine/threonine-protein kinase STK11 (Mus musculus); assay: Activation of LKB1-mediated AMPK in mouse 3T3L1 cells assessed as increase in phophorylated AMPK alpha at Thr 172 residue level at 3 uM after 10 mins by western blot analysis; type: cell-based; conditions: 3T3-L1
In short: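 3T3-L1 preadipocytes held in adipogenic cocktail with or without compound at 3 µM, time course (10 min, 2 h, 24 h) during differentiation. Lysis in RIPA with protease/phosphatase inhibitors, SDS-PAGE, PVDF, BSA block, primary antibody 16 h at 4 °C, HRP secondary. Bands normalized to GAPDH, with the 10 min DMSO group set as 100%; n = 3.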

[14] = Downregulation of SREBP-1c mRNA level in mouse 3T3L1 cells at 3 uM after 24 hrs by RT-PCR analysis; type: functional, cell-based; conditions: 3T3-L1; in short: as §1
[15] = Cell cycle arrest in mouse 3T3L1 cells assessed as number of cells at G0/G1 phase at 0.3 uM after 24 hrs by flow cytometry (reference value: 37.6%); type: functional, cell-based; conditions: 3T3-L1
[16] = Cell cycle arrest in mouse 3T3L1 cells assessed as number of cells at S phase at 0.3 uM after 24 hrs by flow cytometry (reference value: 18.1%); type: functional, cell-based; conditions: 3T3-L1
[17] = Decrease in triglyceride accumulation in mouse 3T3L1 cells at 10 uM for 3 days oil red O staining based microscopic analysis; type: functional, cell-based; conditions: 3T3-L1
In short: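 3T3-L1 cells differentiated from 2 days post-confluence with IBMX/dexamethasone/insulin cocktail for 3 days, then insulin medium to Day 6. Compounds at 1 and 10 µM added Day 0 for 3 days. Triglyceride read on Day 6 with Oil Red O (formaldehyde fixation, 30 min stain, isopropanol extraction, OD 510 nm); n = 3.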

[18] = Cell cycle arrest in mouse 3T3L1 cells assessed as number of cells at S phase at 1 uM after 24 hrs by flow cytometry (reference value: 18.1%); type: functional, cell-based; conditions: 3T3-L1
3T3-L1 [19] = assay: Induction of apoptosis in mouse 3T3L1 cells assessed as late apoptotic cells at 1 uM after 24 hrs by annexin-V-FITC and PI staining based flow cytometry (reference value: 0.03%); type: functional
3T3-L1 [20] = assay: Induction of apoptosis in mouse 3T3L1 cells assessed as early apoptotic cells at 1 uM after 24 hrs by annexin-V-FITC and PI staining based flow cytometry (reference value: 0.56%); type: functional

## O=Cc1c(-c2nc(NCCN3CCCC3)c3ccccc3n2)[nH]c2ccccc12
[1]
  inhibition: 80%
[2]
  Activity: 57.9%
[3]; 3T3-L1
  inhibition: Dose-dependent effect
[3]; 3t3-l1
  EC50: 17 nM
[4]
  Activity: Active
[5]
  Activity: 40.2%
[6]
  inhibition: Active
3T3-L1 [7]
  viability at 1 µM: 98%
3T3-L1 [8]
  Time: 6 days
[9]
  viability at 72 h, 10 µM: 83%
HepG2 [10]
  inhibition (INH): 32%
HepG2 [11]
  inhibition (INH): <10%
[12]
  Activity: 42.9%
[13]
  Activity: Active
[14]
  inhibition: Active
[15]
  Activity: 51.8%
[16]
  Activity: 6.4%
[17]
  inhibition: 94.9%
[18]
  Activity: 5.2%
3T3-L1 [19]
  Activity: 0.25%
3T3-L1 [20]
  Activity: 0.84%
